Compound activity as filed in PubChem.
This excerpt belongs to a sample that is enriched for hits.
HCT116 bCat-KO: beta-catenin-lacking colon tumor cell growth suppression; HCT116 beta-catenin knockout viability, CellTiter-Glo, 60 h; stronger effect = lower value; viability, % at 10 µM; actives 1.5% (n = 140,000); AID 818;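 active means viability at or under a set limit, the compound median less 4 SD, cut at about 6% in these data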;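 further: 0% = Hyamine 1622 control at 20 µM and 100% = untreated cell control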
H69AR inhibit: blocks growth of human H69AR lung tumor cells; viability, % at 10 µM; actives 6% (n = 85,000); H69AR lung tumor viability, ATP luminescence, 72 h; stronger effect = lower value;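 active means viability at or below 40%; inactive means viability above 40%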;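 further: multidrug resistant small cell line overexpressing MRP-1 efflux transporter; 100% = mean luminescence of untreated control wells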
HCT116 PTEN-null: PTEN-deleted cell growth suppression | HCT116 PTEN-null viability, CellTiter-Glo, 60 h; stronger effect = lower value | viability, % at 10 µM | actives 1.2% (n = 140,000);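 active means viability at or below a set limit, 4 SD under the median of all tested compounds, cut at about 3.7% in these data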;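 further: PTEN knockout HCT116 line with beta catenin targeted HCT116 as companion control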
HUVEC prolif 384: inhibitors of human endothelial cell proliferation; HUVEC proliferation, CellTiter-Glo luminescence, 72 h; stronger effect = lower value; viability, % at 10 µM (by protocol); actives 1.1% (n = 86,000);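 active means viability at or below 30%; inactive means viability above 30%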;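 further: 100% = median luminescence of DMSO-only cell control wells on each plate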
Lung fibro prol: blocks proliferation of human lung fibroblasts | LL 47 human lung fibroblast viability, ATP luminescence; stronger effect = lower value | viability, % at 10 µM | actives 1.1% (n = 85,000) | AID 719;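 active means viability at or below 50% in the single dose screen; inactive means viability above 50%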;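 further: compound exposure lasted 72 h before the ATP readout; 100% = median luminescence of untreated cell-only wells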
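Assay system: human lung fibroblast line LL 47, low passage. Input: 1,150 fibroblasts seeded per well. Times: overnight cell rest, 72 h compound treatment at 37 °C. Evaluation: % viability of median cell-only signal. Technique: luminescent ATP detection, CellTiter-Glo. Control set: cell-only wells, no compound.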
The depositor's hits bear a star; . = not tested or not shown.

SMILES	HCT116 bCat-KO	H69AR inhibit	HCT116 PTEN-null	HUVEC prolif 384	Lung fibro prol
COc1ccc(CCn2c(N3CCN(Cc4ccccc4)CC3)nc3c2c(=O)[nH]c(=O)n3C)cc1	99	33*	91	85	98
COc1ccc2c(c1)c1nc3ccccc3nc1n2CC(=O)OC(C)C	2.3*	18*	3.7*	57	39*
CC(=O)C1=C(C)NC(SCC(=O)c2ccc(-c3ccccc3)cc2)=C(C#N)C1c1cccnc1 (stereo not drawn)	21	6.2*	18	59	77
CN1CCN(c2ccc(Cl)cc2NC(=O)c2cccc(S(=O)(=O)N(C)C)c2)CC1	69	26*	75	57	84
CCOC(=O)c1nc2ccccc2nc1C	91	.	104	.	.
CC(C)(NCc1ccccc1Cl)C(=O)O	.	109	.	99	100
COc1ccccc1-c1nnc(SCC(=O)NC2CCS(=O)(=O)C2)n1CCc1ccccc1 (stereo not drawn)	87	.	104	.	.
Cc1cc(SCC(=O)c2cccs2)n2nc(C)c(-c3ccc(Cl)cc3)c2n1	69	.	64	.	.
COc1cc(CNC2CCCC2)cc(Cl)c1OCc1ccccc1Cl	1.2*	.	1.6*	.	.
COc1ccccc1C1Nc2cccc3cccc(c23)N1	80	86	90	87	110
O=C(NNc1nc2ccc(Cl)cc2s1)c1cc(-c2cccs2)nc2ccccc12	4.2*	.	3.7*	.	.
O=C(Nc1ccc([N+](=O)[O-])cc1)Nc1ccc(OC(F)F)c(Cl)c1	1.0*	.	1.1*	.	.
COc1ccc(NC(=O)CCc2ccccc2)cc1NC(=O)c1ccco1	80	36*	79	64	98
Cn1c(C(=O)NCCCN2CCCC2=O)cc2c(=O)n3ccccc3nc21	.	95	.	91	101
O=C(Cn1ncc(Cl)c(Cl)c1=O)NCC1CCCCC1	1.8*	.	1.5*	.	.
O=C(Nc1cccnc1)c1ccc(Br)s1	88	7.5*	92	82	35*
Cc1nn(CCO)c2nc(-c3cccs3)cc(C(F)(F)F)c12	95	.	82	.	.
CC1=NOC(=O)/C1=C/c1ccc(N(C)C)cc1	90	.	84	.	.
Cc1cccc(-c2c3c(=O)n(C)c(=O)n(C)c3cn2C2CCCCC2)c1	63	23*	61	103	79
Cc1ccc(O)c(/C=N/NC(=O)c2[nH]ncc2Br)c1	10	.	14	.	.
CC(=O)NC(Cc1c[nH]c2ccccc12)C(=O)OCC(=O)Nc1ccc2c(c1)OCO2 (stereo not drawn)	83	13*	86	83	93
O=[N+]([O-])c1cccc(-c2n[nH]c(=S)n2Cc2ccccc2)c1	90	.	94	.	.
COCC(C)NC(=O)C1CC(c2cccc(Br)c2)=NO1 (stereo not drawn)	92	101	84	106	95
COc1ccccc1-c1nnc(SCC(=O)Nc2nc(-c3ccccc3)cs2)n1C	62	86	78	82	100
Cc1cnn(-c2cc(N/N=C/c3ccccc3F)ncn2)c1	21	.	2.6*	.	.
SMILES	HCT116 bCat-KO	H69AR inhibit	HCT116 PTEN-null	HUVEC prolif 384	Lung fibro prol
Cc1ccc(C)c(S(=O)(=O)C(C#N)c2nc3ccccc3nc2N2CC(C)OC(C)C2)c1 (stereo not drawn)	74	39*	78	70	86
CC(C)NCC(O)Cn1c2c(c3ccccc31)CCc1c-2cnn1-c1ccccc1 (stereo not drawn)	1.5*	.	2.0*	.	.
Cc1ccc(-n2c(SCC(=O)NCc3ccco3)nc3sc(C)c(C)c3c2=O)cc1	86	36*	87	57	90
CC(C)(C)OC(=O)N1CCC(C(=O)N[C@@H](Cc2ccccc2)C(=O)O)CC1	99	92	103	103	100
COc1ccc(OC)c(S(=O)(=O)Nc2ccc(O)c3ccccc23)c1	1.8*	1.9*	2.0*	2.3*	55
O=C(NNC(=O)c1ccco1)c1ccccc1	93	.	89	.	.
CC(C)Cc1ccc(C(C)C(=O)OCC(=O)c2c[nH]c3ccccc23)cc1 (stereo not drawn)	70	39*	77	84	98
Cc1cnc(C(=O)Nc2cccc(S(=O)(=O)N(C)C)c2)cn1	93	.	103	.	.
O=S(=O)(Nc1ccc(O)c(Sc2nc3ccccc3s2)c1)c1ccc(Cl)cc1	97	.	85	.	.
CC1(c2ccccc2)CC(C)(C)N2C(=O)C3(C(C#N)=C(N)Oc4cc(O)ccc43)c3cccc1c32 (stereo not drawn)	1.4*	80	1.5*	13*	101
COC(C)(C)[C@H](O)COc1c2ccoc2cc2oc(=O)ccc12	0.6*	.	0.7*	.	.
O=C(OCC(=O)N1CCN(C(=O)c2ccco2)CC1)c1ccccc1C(=O)c1ccccc1	104	83	103	100	95
Cc1ccc(NC(=O)CSc2ccccc2NC(=O)c2ccccc2Cl)cc1Cl	49	.	27	.	.
O=C(/C=C/c1cccc([N+](=O)[O-])c1)c1cccs1	2.2*	.	1.5*	.	.
Cc1nn(-c2ccccc2)c2nc(-c3ccncc3)cc(C(=O)NCc3ccco3)c12	60	31*	54	70	92
Clc1ccc(C(c2nnnn2C2CCCC2)N2CCN(Cc3ccncc3)CC2)cc1 (stereo not drawn)	78	.	73	.	.
CC(Sc1nc(-c2ccc(F)cc2)cs1)C(=O)Nc1ccc(Cl)cn1 (stereo not drawn)	83	.	80	.	.
c1ccc(CN2CCC(Nc3nc(-c4ccccc4)nc4ccccc34)CC2)cc1	1.6*	2.1*	1.6*	4.0*	5.4*
N#CC1=C(N)N(c2ncn[nH]2)C2=C(C(=O)CCC2)C1c1ccc(F)cc1 (stereo not drawn)	91	.	85	.	.
COc1ccc(-c2noc(-c3ccccc3C(=O)N3CCOCC3)n2)cc1	102	79	98	95	96
Cc1cc(N2CCN(c3ccccc3)CC2)nc(-c2ccccc2O)n1	72	88	56	108	102
CCOC(=O)CSc1c(-c2ccc(Cl)cc2)[nH]c2ccccc12	83	.	71	.	.
Cc1csc(Sc2ccc([N+](=O)[O-])cc2C(=O)OCC(=O)NC2CCCC(C)C2C)n1 (stereo not drawn)	97	8.4*	96	97	101
CC(=O)c1ccc(-n2c(SCC(=O)c3c[nH]c4ccccc34)nc3ccccc3c2=O)cc1	95	.	83	.	.
C[N+]1(C2CCC3CCCC2C3O)CCCC1 (stereo not drawn)	97	.	94	.	.
CCOc1ccc2nc(NC3=NC(C)(C)C=C(C)N3)nc(C)c2c1	5.0*	.	12	.	.
C(=C\c1ccccc1)/CSc1nnc(-c2cnccn2)n1Cc1ccco1	61	29*	67	62	87
CC(C)(C)OC(=O)N[C@@H](Cc1ccccc1)c1nnc(S(=O)(=O)Cc2cccc(F)c2)o1	79	1.0*	83	56	20*
